The values below come from paper PMC8604242 (Clinical and Translational Science, 2021).

The conditions of data set [1]: cited from earlier work.
Data set [2] deals with BTK. Particulars: cited from earlier work.
For data set [3], the system named is human hepatocytes. Particulars: cited from earlier work.
In data set [4] the test system is patients with relapsing MS. Particulars: cited from earlier work.
The nature of data set [5]: Safety. The data set is classed as in vivo, human. The settings on record: single dose of ^14C-evobrutinib.
Data set [6] is classed as in vivo, human. The settings on record: for AUC0-t of total radioactivity, GM (GM CV, %) / AUC0–24h of total radioactivity, GM (GM CV, %) / Cmax of total radioactivity, GM (GM CV, %) / Tmax of total radioactivity, median (min, max): single 75-mg oral dose. In a few lines: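 After a single oral 75‑mg ¹⁴C dose in six healthy men, total radioactivity was measured by duplicate LSC. Plasma was spiked directly with cocktail; whole blood was solubilized and decolorized first. Plasma LLOQ was 9.91 ng eq/ml (30 dpm/ml), with sampling from 0.25 h postdose. Noncompartmental parameters used actual sampling times, with descriptive statistics.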

A short description of data set [7]: Mass balance: excretion of total radioactivity in urine and feces. The data set is classed as in vivo, human. In a few lines:
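Six healthy men received one oral 75‑mg solution (30 ml, ~3.6 MBq/~100 μCi ¹⁴C label), followed by two 50‑ml bottle rinses. Urine got scintillation cocktail directly. Feces were homogenized with equal weight of water, dried, and combusted with CO2 trapped in absorber. LSC was done in duplicate. Excretion was expressed against the administered radioactive dose over nominal collection intervals, with descriptive statistics.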

A short description of data set [8]: Metabolite profiling and identification in plasma, urine and feces. The data set is classed as in vivo, human. In a few lines:
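UPLC‑HR‑MS (QTof) with the eluent fractionated every 7 s, off‑line microplate scintillation counting, and reconstructed radiochromatograms. Urine and feces were pooled per participant covering ≥90% of excreted radioactivity, excluding low‑radioactivity intervals. Plasma (1–24 h) was exhaustively extracted with ethanol/acetonitrile, evaporated under nitrogen at 37°C, and redissolved in ACN/MeOH/water 1+1+8. Nonextractable radioactivity was the precipitate counted by LSC, as % of total. AUCs were noncompartmental.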

Data set [9] in a line: Plasma PK of evobrutinib by validated LC-MS/MS. The data set is classed as in vivo, human. In outline: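 Unlabeled drug was measured in K2EDTA plasma (100 µL) by validated LC‑MS/MS with an isotopically labeled internal standard. LLOQ was 0.600 ng/ml, linear to 600 ng/ml with 1/x2‑weighted regression. Participants were six healthy men given a single oral 75‑mg solution dose. Noncompartmental Cmax, Tmax, AUC, t1/2, Vz/F and CL/F used actual sampling times. Parent AUC was related to plasma total‑radioactivity AUC.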

Data set [10] concerns rat hepatocytes. Particulars: cited from earlier work.
Where [11] appears, read: single 75-mg oral dose of ^14C-evobrutinib, six healthy men, within 168 h.

“Also recorded” adds a separate entry of the source. Like-named read-outs stand apart in the source and are kept apart here. Some results are limits rather than exact numbers.

On to `C=CC(=O)N1CCC(CNc2ncnc(N)c2-c2ccc(Oc3ccccc3)cc2)CC1` [evobrutinib], for which the Half-life in [1] (25–200 mg doses) is 1.8 to 2.6 h. The “Participants with treatment-emergent adverse events” value in data set [1] (after multiple-dosing, 13 participants) is given as 48.1%. The “Participants with treatment-emergent adverse events” value in [1] (after single-dosing, nine participants) was 25%. For the same molecule, the “Severity of most TEAEs” value in [1] is given as “mild”. Further, in data set [1] (healthy participants), the Half-life is on record as ~ 2 h and the “Time to reach maximum plasma concentration (Tmax)” value is listed as ~ 0.5 h. Besides, in data set [1] (single 25-500 mg, 25-200 mg q.d. for 14 days), the “Dose-proportionality, accumulation and time-dependency of PK” value is “dose‐proportional, with no accumulation or time‐dependency with repeat dosing”. Besides, in data set [2] (25 mg, multiple daily dosing, healthy participants), the “BTK occupancy after multiple daily dosing” value is on record as “Full BTK occupancy”. Further, the “BTK occupancy at 96 h” value in data set [2] (doses of greater than or equal to 100 mg) was “greater than 50%”. In addition, the “Maximum BTK occupancy” value in data set [2] (reached within ~ 4 h after single doses of greater than or equal to 200 mg) is above 90%. The “Number of different metabolites formed” value in data set [3] (rat and human hepatocytes) is on record as 23. Further, in data set [4] (75 mg q.d. and b.i.d., over 24 weeks), the “Total number of gadolinium-enhancing lesions on T1-weighted MRI versus placebo” value is “significantly reduced”. Besides, the “Severity of the majority of TEAEs” value in [4] is listed as “mild or moderate”. In [5], the “Nausea, headache, epistaxis, and nasopharyngitis, number of participants each” value came out at 1 participant each; the “Oropharyngeal pain, number of participants” value is given as 2 participants; the “Serious AEs, deaths, or withdrawals” value is “no serious AEs, deaths, or withdrawals”; the “Severity and relatedness of AEs” value was “mild and not considered study treatment related”. Further, the “Participants who experienced an adverse event” value in data set [5] (four of six participants) was determined as 67%. Besides, in data set [6] (at 72 and 96 h postdose), the “Mean blood to plasma ratio of total radioactivity” value worked out at 1.6. Further, in [6] (at 0.25 h postdose), the “Mean blood to plasma ratio of total radioactivity” value is 0.6. The “Time of individual maximum total radioactivity concentration in plasma, range” value in [6] (plasma, postdose) lay in the range of 0.25 to 1 h. Moreover, in data set [6] (plasma), the “AUC0-t of total radioactivity, GM (GM CV, %)” value is reported as 3915 (32.7) ng (eq) h/ml; the “AUC0–24h of total radioactivity, GM (GM CV, %)” value is given as 2805 (14.8) ng (eq) h/ml; the “Cmax of total radioactivity, GM (GM CV, %)” value was 1047 (22.8) ng eq/ml; the “Tmax of total radioactivity, median (min, max)” value (from here on “Tmax of total radioactivity”) was determined as 0.5 h. For the same molecule, in [6] (plasma, listed as 14C‐radiolabeled evobrutinib), the “Tmax of total radioactivity” value was 0.50 (0.25, 1.00) h. Further, in data set [6] (whole blood), the “AUC0-t of total radioactivity, GM (GM CV, %)” value is given as 4944 (13.6) ng (eq) h/ml; the “AUC0–24h of total radioactivity, GM (GM CV, %)” value is given as 2001 (9.9) ng (eq) h/ml; the “Cmax of total radioactivity, GM (GM CV, %)” value is given as 623 (25.5) ng eq/ml; the “Tmax of total radioactivity” value is 0.5 h. Also, in data set [6] (whole blood, listed as 14C‐radiolabeled evobrutinib), the “Tmax of total radioactivity” value is 0.50 (0.25, 1.00) h. Also, the “Unchanged evobrutinib in excreta (urine or feces)” value in data set [7] (single 75-mg oral dose) is recorded as “No unchanged evobrutinib was detected; also recorded: No unchanged evobrutinib was recovered”. Also, in [7] (setting [11]), the “Total radioactivity excreted in feces, arithmetic mean percentage of dose” value worked out at 71.0% and the “Total radioactivity excreted in urine, arithmetic mean percentage of dose” value came to 20.6%. In addition, the “Radioactive dose excreted in feces within 96 h, range” value in data set [7] (single 75-mg oral dose, 0-96 h) was 66.4–73.5%. Moreover, in data set [7] (single 75-mg oral dose, urine plus feces, first 72 h), the “Total radioactivity excreted within 72 h after administration (mean)” value was 85.3%. Besides, the “Mean total radioactivity recovery within 96 h” value in data set [7] (single 75-mg oral dose, urine plus feces, within 96 h) stood at 89.7%. Also, the “Mean total radioactivity recovery” value in data set [7] (single 75-mg oral dose, urine plus feces, within 168 h) is listed as 91.6%. Moreover, the “Number of metabolites detected and elucidated in feces” value in data set [8] (feces) came out at 30. Moreover, in data set [8] (in vivo), the “Number of phase I metabolites fully or partially elucidated” value is 40; the “Number of phase II metabolites fully or partially elucidated” value is listed as 18; the “Total number of metabolites identified in urine, feces, and plasma” value came out at 58. Also, the “Number of metabolites detected and elucidated in plasma” value in data set [8] (plasma) was 24. In addition, the “Geometric mean AUC0–24 of nonextractable radioactivity” value in [8] (plasma, after exhaustive extraction) was 1085 h٠ng eq/ml. The “Unchanged evobrutinib in feces” value in [8] (pooled feces) is given as “not detected”. Also, the “Unchanged evobrutinib in urine metabolite profiles” value in data set [8] (pooled urine) is on record as “not detected”. Moreover, the “Number of metabolites detected and elucidated in urine” value in data set [8] (urine) turned out to be 41. In data set [9] (human, plasma, po, 75 mg), the Cmax (usually the maximum level reached in the sampled fluid or tissue) stood at 321 ng/mL, the Half-life was 79.8 min and the Vd/F (usually the apparent distribution volume after extravascular dosing) turned out to be 381 L. In data set [9] (plasma, postdose), the “Time of individual maximum evobrutinib plasma concentration, range” value lay in the range of 0.25 to 0.50 h. In addition, in data set [9] (plasma, single 75-mg oral dose), the “AUC0-t of evobrutinib, GM (GM CV, %)” value is recorded as 375 (19.4) ng (eq) h/ml; the “AUC0–24h of evobrutinib, GM (GM CV, %)” value is recorded as 378 (19.4) ng (eq) h/ml; the “CL/F, GM (GM CV, %)” value is on record as 199 (19.4) L/h; the “Tmax of evobrutinib, median (min, max)” value is listed as 0.5 h. Also, in data set [9] (plasma, single 75-mg oral dose, listed as Evobrutinib), the “Tmax of evobrutinib, median (min, max)” value is 0.50 (0.25, 0.55) h. In addition, the “Parent drug share of total radioactivity plasma exposure (AUC)” value in [9] (single dose) is listed as 10–13%.

Turning to `Nc1ncnc(NCC2CCN(C(=O)C(O)CO)CC2)c1-c1ccc(Oc2ccccc2)cc1` (centres unmarked) [evobrutinib‐diol], the “Rank among metabolites in human hepatocytes” value in data set [3] was “main metabolite”.

In the case of hydroxyl‐evobrutinib, in [10], the “Rank among metabolites in rat hepatocytes” value is “most abundant metabolite”.
